# Results from ChEMBL document CHEMBL1138188, “Synthesis and anti-HIV activity of D- and L-thietanose nucleosides” (J Med Chem, 2006).
# Experiments:
# Vero = assay: Cytotoxicity against Vero cells; format: functional, cell-based; details: Chlorocebus sabaeus
# Procedure, shortened: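 Log-phase Vero cells seeded at 5 × 10³ cells/well with 10-fold serial compound dilutions, incubated 3 days at 37 °C, 5% CO₂. MTT dye added overnight, formazan solubilized 5 h, absorbance read at 570 nm.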
# CCRF-CEM = assay: Cytotoxicity against human CEM cells; format: functional, cell-based
# Procedure, shortened: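 Log-phase CEM T-lymphoblastoid cells seeded at 2.5 × 10³ cells/well with 10-fold serial compound dilutions, held 4 days at 37 °C, 5% CO₂. MTT dye added overnight, then stop-solubilization 5 h; absorbance at 570 nm.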
# PBMC = assay: Cytotoxicity against human PBMC; format: functional, cell-based
# Procedure, shortened: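 Uninfected PHA-stimulated human PBM cells, log phase, 5 × 10⁴ cells/well, exposed to 10-fold serial compound dilutions for 5 days at 37 °C, 5% CO₂. MTT overnight, formazan dissolved 5 h, read at 570 nm.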
# [1] = tested on: Human immunodeficiency virus 1; assay: Antiviral activity against HIV1 in human PBMC; format: functional, organism-based
# Procedure, shortened: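 PHA-stimulated (2-3 days) human PBM cells from seronegative donors, infected in bulk 1 h with HIV-1 LAI (100 TCID50/1 × 10⁷ cells, flask; or 200 TCID50/6 × 10⁵ cells/well, 24-well), then added to 10-fold serial compound dilutions in RPMI-1640/16% FBS/IL-2/DEAE-dextran. 5 days, 37 °C, 5% CO₂. Supernatant RT activity by poly(rA)·oligo(dT), ³H-TTP incorporation, 2 h 37 °C; EC50/EC90 by median effect method.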
Structure (SMILES),EC50 [1],EC90 [1],IC50 (Vero),IC50 (CCRF-CEM),IC50 (PBMC)
Nc1ncnc2c1ncn2[C@H]1S[C@@H](CO)[C@@H]1CO,> 100 µM,> 100 µM,> 100 µM,> 100 µM,> 100 µM
Cc1cn([C@@H]2S[C@H](CO)[C@H]2CO)c(=O)[nH]c1=O,> 100 µM,> 100 µM,> 100 µM,> 100 µM,> 100 µM
Cc1cn([C@H]2S[C@@H](CO)[C@@H]2CO)c(=O)[nH]c1=O,> 100 µM,> 100 µM,> 100 µM,> 100 µM,> 100 µM
Nc1nc(=O)n([C@@H]2S[C@H](CO)[C@H]2CO)cc1Cl,> 100 µM,> 100 µM,> 100 µM,> 100 µM,> 100 µM
Cc1cn([C@H]2C[C@H](N=[N+]=[N-])[C@@H](CO)O2)c(=O)[nH]c1=O [ZIDOVUDINE],,0.01 µM,,,> 100 µM
Nc1nc(O)c2ncn([C@@H]3S[C@H](CO)[C@H]3CO)c2n1,> 100 µM,> 100 µM,> 100 µM,> 100 µM,> 100 µM
Nc1nc(O)c2ncn([C@H]3S[C@@H](CO)[C@@H]3CO)c2n1,> 100 µM,> 100 µM,> 100 µM,> 100 µM,> 100 µM
OC[C@H]1[C@H](CO)S[C@@H]1n1cnc2c(O)ncnc21,> 100 µM,> 100 µM,> 100 µM,> 100 µM,> 100 µM
Nc1ncnc2c1ncn2[C@@H]1S[C@H](CO)[C@H]1CO,> 100 µM,> 100 µM,> 100 µM,> 100 µM,> 100 µM
O=c1ccn([C@H]2S[C@@H](CO)[C@@H]2CO)c(=O)[nH]1,> 100 µM,> 100 µM,> 100 µM,> 100 µM,> 100 µM
OC[C@H]1[C@H](n2cnc3c(O)ncnc32)S[C@@H]1CO,> 100 µM,> 100 µM,> 100 µM,> 100 µM,> 100 µM

# More lines, main results first:
EC50 [1],EC90 [1],Structure (SMILES),IC50 (Vero),IC50 (CCRF-CEM),IC50 (PBMC)
11.5 µM,41.9 µM,Nc1nc(=O)n([C@@H]2S[C@H](CO)[C@H]2CO)cc1Br,> 100 µM,1.8 µM,> 100 µM
6.9 µM,23.1 µM,O=c1ccn([C@@H]2S[C@H](CO)[C@H]2CO)c(=O)[nH]1,> 100 µM,4.9 µM,8.5 µM
1.3 µM,5.3 µM,Nc1ccn([C@@H]2S[C@H](CO)[C@H]2CO)c(=O)n1,54.8 µM,4.3 µM,≤ 1 µM
5.8 µM,13.9 µM,Nc1nc(=O)n([C@@H]2S[C@H](CO)[C@H]2CO)cc1F,> 100 µM,19 µM,< 1 µM
14.1 µM,47.6 µM,Nc1ccn([C@H]2S[C@@H](CO)[C@@H]2CO)c(=O)n1,> 100 µM,45.6 µM,13.1 µM
